How the values were obtained:
[1] = Cytotoxicity against African green monkey Vero cells by MTT assay; assay type: cell-based; conditions: chlorocebus sabaeus
In short: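 Viability was assessed by MTT after culture with compound at 0.01 nM to 100 μM, run in parallel with plaque reduction assays. Values are the average of at least two testing occasions.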

[2] = Protein binding in rat plasma assessed as unbound fraction at 5 uM by LC-MS/MS analysis based equilibrium dialysis method; assay type: ADME, cell-free
[3] = Protein binding in dog plasma assessed as unbound fraction at 5 uM by LC-MS/MS analysis based equilibrium dialysis method; assay type: ADME, cell-free, Canis lupus familiaris
[4] = Intrinsic clearance in Sprague-Dawley rat liver microsomes preincubated followed by NADPH addition and measured up to 45 mins by LC-MS/MS analysis; assay type: ADME, Microsome
[5] = Intrinsic clearance in human liver microsomes preincubated followed by NADPH addition and measured up to 45 mins by LC-MS/MS analysis; assay type: ADME, Microsome
[6] = Clearance in Sprague-Dawley rat at 1 mg/kg, iv administered […] measured after 0.02 to 24 hrs by tandem liquid chromatography/mass spectrometry; assay type: ADME, organism-based; conditions: in vivo, time 0.02-24 hrs
[7] = Intrinsic clearance in rat hepatocytes at 3 uM assessed per million cells measured up to 60 mins by LC-MS/MS analysis; assay type: ADME, cell-based, Hepatocyte; conditions: read-out: CLH
[8] = Intrinsic clearance in Beagle dog hepatocytes at 3 uM assessed per million cells measured up to 60 mins by LC-MS/MS analysis; assay type: ADME, cell-based, Canis lupus familiaris, Hepatocyte; conditions: read-out: CLH
[9] = Half life in human hepatocytes at 3 uM measured up to 60 mins by LC-MS/MS analysis; assay type: ADME, cell-based, Hepatocyte
[10] = Cytotoxicity against human Hep2 cells; assay type: cell-based; conditions: HEp-2 cells
In short: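 Hep2 cells were cultured in parallel with the plaque assays at compound concentrations of 0.01 nM to 100 μM. Viability was read by MTT, CellTox green or CellTiter-Glo.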

[11] = Half life in CD1 mouse at 1 mg/kg, iv measured after 0.03 to 24 hrs by UHPLC-TOF method; assay type: ADME, organism-based; conditions: in vivo, time 0.03-24 hrs
[12] = Half life in CD1 mouse at 10 mg/kg, po measured after 0.083 to 24 hrs by UHPLC-TOF method; assay type: ADME, organism-based; conditions: in vivo, time 0.083-24 hrs
[13] = Half life in Sprague-Dawley rat at 10 mg/kg, po measured after 0.25 to 24 hrs by UHPLC-TOF method; assay type: ADME, organism-based; conditions: in vivo, time 0.25-24 hrs
[14] = Tmax in CD1 mouse at 10 mg/kg, po measured after 0.083 to 24 hrs by UHPLC-TOF method; assay type: ADME, organism-based; conditions: in vivo, time 0.083-24 hrs
In short: (§1)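 Male CD-1 mice, acclimatized and individually housed, dosed IV and PO as amorphous-solid suspension. Terminal cardiac-puncture blood into heparinized tubes on wet ice, centrifuged at 4 °C within 15 min; plasma snap-frozen at −20 °C. IV arm sampled 2 min–24 h, oral arm 5 min–24 h. Plasma analysed by UHPLC-quadrupole-TOF MS.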

[15] = Tmax in Sprague-Dawley rat at 50 mg/kg, po measured after 0.02 to 24 hrs by UHPLC-TOF method; assay type: ADME, organism-based; conditions: in vivo, time 0.02-24 hrs
[16] = Cmax in CD1 mouse at 10 mg/kg, po measured after 0.083 to 24 hrs by UHPLC-TOF method; assay type: ADME, organism-based; design: route oral, time 0.083-24 hrs, dose 10 mg/kg; conditions: in vivo
[17] = Cmax in Sprague-Dawley rat at 10 mg/kg, po measured after 0.02 to 24 hrs by UHPLC-TOF method; assay type: ADME, organism-based; design: route oral, dose 10 mg/kg, time 0.02-24 hrs; conditions: in vivo
[18] = Cmax in Sprague-Dawley rat at 50 mg/kg, po measured after 0.02 to 24 hrs by UHPLC-TOF method; assay type: ADME, organism-based; design: route oral, dose 50 mg/kg, time 0.02-24 hrs; conditions: in vivo
[19] = Cmax in Beagle dog at 3 mg/kg, po measured after 0.03 to 24 hrs by UHPLC-TOF method; assay type: ADME, organism-based, Canis lupus familiaris; design: route oral, dose 3 mg/kg, time 0.03-24 hrs; conditions: in vivo
[20] = Clearance in Beagle dog at 0.3 mg/kg, iv measured after 0.03 to 24 hrs by UHPLC-TOF method; assay type: ADME, organism-based, Canis lupus familiaris; conditions: in vivo, time 0.03-24 hrs
[21] = Oral bioavailability in CD1 mouse at 10 mg/kg measured after 0.03 to 24 hrs by UHPLC-TOF method; assay type: ADME, organism-based; conditions: in vivo, time 0.03-24 hrs; in short: as §1
[22] = tested on: Respiratory syncytial virus; assay: Antiviral activity against Respiratory syncytial virus infected in human airway epithelial cells assessed as reduction in RSV titer at 10 nM preincubated for 2 hrs followed by viral infection and measured after 8 day post infection by luminescence assay relative to control; assay type: functional, HAE
In short: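 Primary HAE cells were differentiated for 61 days on type IV collagen-coated trans-well inserts (n = 3 cultures). Compound at 10 nM was given basolaterally for 2 h before apical inoculation with 4 × 10⁵ pfu of luciferase-expressing recombinant RSV. Apical virus titer was read by luminescence on days 7 and 8 post-infection and compared with untreated controls. Data are mean SD.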

[23] = tested on: Respiratory syncytial virus; assay: Antiviral activity against Respiratory syncytial virus Memphis 37b infected in human HEp2 cells assessed as drug resistance by measuring fold change in EC50 treated over 10 serial passages by plaque assay relative to control; assay type: functional, HEp-2
Human orthopneumovirus [24] = assay: Antiviral activity against Respiratory syncytial virus A2 infected in Balb/C mouse assessed as reduction in viral titers in lung homogenates at 1 mg/kg, po treated 2 hrs prior to viral infection followed by compound redosing at 24 hrs and measured after 5 days post infection by plaque assay relative to control; assay type: functional, human respiratory syncytial virus; design: scale not given: the % may be the effect or the level left
In short: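 Female Balb/C mice aged 7–8 weeks, 6 per group, received two oral doses 2 h before and 24 h after intranasal inoculation with 5 × 10⁶ pfu of RSV A2. Mice were euthanized on day 5. Lung homogenate titers were determined by plaque assay on Vero cells and expressed as a percentage of the control group.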

[25] = Cardiotoxicity in guinea pig assessed as effect on QT interval; assay type: toxicity, Cavia porcellus
[26] = Cardiotoxicity in dog assessed as effect on QT interval by telemetry; assay type: toxicity, Canis lupus familiaris
Rattus norvegicus = species on record: Rattus norvegicus; assay: Toxicity in rat by micronucleus test; assay type: functional, organism-based
Human orthopneumovirus [27] = assay: Antiviral activity against Respiratory syncytial virus A Memphis 37b infected in human assessed as reduction in mean AUC of viral load at 200 mg administered twice daily administered for 5 days by cell-based infectivity assay; assay type: functional; design: scale not given: the % may be the effect or the level left; conditions: time 5 day
In short: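 Healthy adult volunteers aged 18–45 with low serum pre-existing RSV-specific antibodies were challenged on day zero with about 4 log10 PFU of RSV-A Memphis 37b. Subjects were randomized into 3 equal groups: 200 mg, 350 mg or placebo twice daily for 5 days, begun after infection was confirmed. Viral load in nasal wash was measured by RT-qPCR or by cell-based infectivity assay, and AUC was compared with placebo.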

[28] = Induction of adverse effect in human infected with Respiratory syncytial virus A Memphis 37b assessed as nausea at 200 to 350 mg administered twice daily administered for 5 days; conditions: in vivo, 120 h, dose 200-350 mg, time 5 day
In short: (§2)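 Challenge study in healthy adults aged 18–45 inoculated with about 4 log10 PFU of RSV-A Memphis 37b. Dosing was 200 or 350 mg twice daily for 5 days after infection was confirmed. Adverse events were monitored daily. ECG, physical examination and urinalysis were done at prespecified time points.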

[29] = Induction of adverse effect in human infected with Respiratory syncytial virus A Memphis 37b assessed as diarrhea at 200 to 350 mg administered twice daily administered for 5 days; conditions: in vivo, 120 h, dose 200-350 mg, time 5 day; in short: as §2

NCc1ccc2c(c1)nc(CN1C(=O)C3(CC3)c3ccc(F)cc31)n2CCCC(F)(F)F [SISUNATOVIR]
CC50 [1]: > 4 µM | fraction unbound at 5 µM [2]: 0.52 | fraction unbound at 5 µM [3]: 0.27 | Microsomal intrinsic clearance [4]: 17 µL/min | intrinsic clearance (CLint) [5]: 44 µL/min | clearance [6]: 164 mL/min/kg | hepatocyte CLint at 3 µM [7]: 14.8 µL/min/1e6 cells | hepatocyte CLint at 3 µM [8]: 2.4 µL/min/1e6 cells | half-life at 3 µM [9]: 3.52 h | CC50 [10]: > 20 µM | half-life [11]: 4.2 h | half-life [12]: 3.1 h | half-life [13]: 9.9 h | Tmax [14]: 2 h | Tmax [15]: 5.3 h | Cmax [16]: 224 ng/mL | Cmax [17]: 74.2 ng/mL | Cmax [18]: 475 ng/mL | Cmax [19]: 82.4 ng/mL | clearance [20]: 17.8 mL/min/kg | bioavailability [21]: 46.4% | log(activity) [22]: 2.35 | fold change (FC) [23]: 76 | Activity (Human orthopneumovirus [24]): 79% | Activity [25]: Toxic | Activity [26]: Toxic | Activity (Rattus norvegicus): Not toxic | Activity (Human orthopneumovirus [27]): 76.42% | Activity [28]: Toxic | Activity [29]: Toxic
